Experimental findings from ChEMBL document CHEMBL5346974, “Discovery of 5-Phenylpyrazolopyrimidinone Analogs as Potent Antitrypanosomal Agents with In Vivo Efficacy” (J Med Chem, 2023) are described below.

What all share (format): functional, organism-based
For experiment [1], the system named is Trypanosoma brucei brucei. Description: In vivo antitrypanosomal activity against Trypanosoma brucei brucei infected stage-I mouse model of HAT assessed as clearance of peripheral blood parasites at 50 mg/kg, po twice daily for 5 consecutive days. The conditions noted are these: time 5.0 day. The procedure, abridged:
(§1)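 Mice in groups of three were infected IP with 10^4 T. b. brucei Squib 427 […]. Parasitemia was checked by tail-vein blood microscopy up to 63 dpi, plus SL RNA qPCR on survivors.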

Experiment [2] has as its system Trypanosoma brucei brucei. Kind of experiment: In vivo antitrypanosomal activity against Trypanosoma brucei brucei infected stage-I po dosed mouse model of HAT assessed as clearance of parasitemia treated twice daily for 5 consecutive days. The conditions noted are these: dose 6.25-50 mg/kg, time 5.0 day. An outline of the steps: as §1
In experiment [3] the test system is Trypanosoma brucei brucei. Description: In vivo antitrypanosomal activity against Trypanosoma brucei brucei infected stage-I mouse model of HAT assessed as clearance of peripheral blood parasites at 50 mg/kg, po twice daily for 5 consecutive days measured for 60 days of post infection. As to conditions: time 60.0 day. The procedure, abridged: as §1

Molecules are shown by their SMILES. Activity calls are given as the source filed them. The calls are words filed in the database; no cut-off is given here.

With `Cc1ccc(C(=O)Nc2ccc(S(=O)(=O)O)c3cc(S(=O)(=O)O)cc(S(=O)(=O)O)c23)cc1NC(=O)c1cccc(NC(=O)Nc2cccc(C(=O)Nc3cc(C(=O)Nc4ccc(S(=O)(=O)O)c5cc(S(=O)(=O)O)cc(S(=O)(=O)O)c45)ccc3C)c2)c1`, the result in experiment [1] was Active.

Consider `CC(C)c1n[nH]c2c(=O)[nH]c(-c3ccc(F)cc3)nc12`, for which the Activity result in experiment [2] is “Dose-Dependent Effect”. Moreover, the outcome in experiment [3] was Active.
